Source: publication PMC7254033 (Saudi Journal of Biological Sciences, 2019)
Values after ≈ are worked out from the molar mass of the structure shown. Marks after values point to notes of the source that are not given here.

Experiments:
[1] = tested on: Candida albicans NR-29450; assay: Anti-yeast activity, CLSI M27-A3 microdilution MIC; format: cell-based; conditions: NR29450, 48 h, read-out: Antifungal activity Minimal Inhibitory Concentrations, C. albicans
How it was run: (§1)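 Broth microdilution per CLSI M27-A3 in RPMI 1640 with two-fold serial dilutions over ten concentrations, alongside fluconazole reference dilutions. Strains were kept on agar slopes at 4 °C and subcultured for 48 h before each run. Inoculum was standardized at 2.50 × 10^3 cells/mL, with a blank sterility column. Plates were incubated 48 h at 37 °C. MIC was the lowest concentration with no visible turbidity. Tested in triplicate.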

[2] = DPPH radical scavenging activity; conditions: 30 mins in the dark, absorbance at 517 nm
How it was run: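 DPPH was made up at 0.02% in methanol ([…]), stored closed away from light and heat. Serial dilutions of test compound were mixed with the DPPH solution to eight final two-fold concentrations, with ascorbic acid treated identically as positive control. Mixtures stood 30 min in the dark at room temperature. Absorbance at 517 nm was read against blank. % scavenging = (Ao − As)/Ao × 100, and IC50 was deduced from it. Triplicate.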

Candida krusei ATCC 6258 = assay: Anti-yeast activity, CLSI M27-A3 microdilution MIC; format: cell-based; conditions: for Antifungal activity, folds less than fuconazole: strain not given, fits C. krusei of Table 3
How it was run: as §1

Candida glabrata isolate = assay: Anti-yeast activity, CLSI M27-A3 microdilution MIC; format: cell-based; conditions: 48 h, 37 °C
How it was run: as §1

[3] = tested on: zymosan stimulated human whole blood phagocytes; assay: Oxidative burst assay; format: cell-based; conditions: read-out: ROS Inhibition (IC50 µg/mL)
How it was run: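 Diluted human whole blood phagocytes were stimulated with zymosan and intracellular ROS measured by luminol-enhanced chemiluminescence. Test compound was given at three concentrations (1, 10 and 100), with ibuprofen as standard anti-inflammatory drug. IC50 was derived.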

CC1(C)CC[C@]2(C(=O)O)CC[C@]3(C)C(=CC[C@@H]4[C@@]5(C)CC[C@H](O)C(C)(C)[C@@H]5CC[C@]43C)[C@@H]2C1 [Compound 5, oleanolic acid]
MIC [1]: 500 µg/mL (≈ 1090 µM) | DPPH radical scavenging activity IC50 [2]: ˃1000 µg/mL

C=C(C)[C@@H]1CC[C@]2(C)CC[C@]3(C)[C@H](CC[C@@H]4[C@@]5(C)CC[C@H](O)C(C)(C)[C@@H]5CC[C@]43C)[C@@H]12 [Compound 7, lupeol]
MIC [1]: 500 µg/mL (≈ 1170 µM) | DPPH radical scavenging activity IC50 [2]: ˃1000 µg/mL | Antifungal activity, folds less than fuconazole (Candida krusei ATCC 6258): 5 folds

C=C(C)[C@@H]1CC[C@]2(C(=O)O)CC[C@]3(C)[C@H](CC[C@@H]4[C@@]5(C)CC[C@H](O)C(C)(C)[C@@H]5CC[C@]43C)[C@@H]12 [Compound 8, betulinic acid]
MIC [1]: 500 µg/mL (≈ 1090 µM) | DPPH radical scavenging activity IC50 [2]: ˃1000 µg/mL | Antifungal activity, folds less than fuconazole (Candida krusei ATCC 6258): 5 folds

C=C(C)[C@@H]1CC[C@]2(C)CC[C@]3(C)[C@H](CC[C@@H]4[C@@]5(C)CCC(=O)C(C)(C)[C@@H]5CC[C@]43C)[C@@H]12 [Compound 10, lupenone]
MIC [1]: 500 µg/mL (≈ 1180 µM) | DPPH radical scavenging activity IC50 [2]: ˃1000 µg/mL

OC(Cn1cncn1)(Cn1cncn1)c1ccc(F)cc1F [Fluconazol, fluconazole, reference compound]
Antifungal activity Minimal Inhibitory Concentrations, C. krusei (Candida krusei ATCC 6258; 48 h, 37 °C): 50 µg/mL | Antifungal activity Minimal Inhibitory Concentrations, C. glabrata (Candida glabrata isolate): 50 µg/mL

CC(C)Cc1ccc(C(C)C(=O)O)cc1 (centres unmarked) [Ibuprofen]
IC50 [3]: 11.2 ± 1.9 µg/mL (≈ 54.3 µM)

O=C1O[C@H]([C@@H](O)CO)C(O)=C1O [Vitamin C, ascorbic acid, reference compound]
DPPH radical scavenging activity IC50 [2]: 3.343 ± 0.271^a µg/mL
